# ChEMBL document CHEMBL1128748, “Novel acridine-triazenes as prototype combilexins: synthesis, DNA binding, and biological activity” (J Med Chem, 1995)
# Columns and labels:
# Calf thymus DNA [1] = test: Change in DNA-melting (deltaTm) with calf thymus DNA at pH 7.0; format: functional; conditions: Bos taurus
# Method in brief: (§1)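 Thermal denaturation in stoppered quartz cuvettes. DNA in 10 mM sodium phosphate, 1 mM EDTA, at pH 6.00 (CT-DNA, poly(dA-dT), poly(dG-dC)) or pH 7.00 (CT-DNA only). Working DNA 100 μM; ligand added in DMSO to 20 μM final (drug:DNA 1:5). DMSO up to 6.25% v/v, with linear correction. Heated at 1 °C/min and followed by A260. ΔTm is ligand minus drug-free control, mean of three.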
# Calf thymus DNA [2] = test: Induced change in DNA-melting (deltaTm) with calf thymus DNA at […]; format: functional; conditions: Bos taurus; method in brief: as §1
# Nucleic Acid [3] = test: Inhibitory concentration against ethidium in DNA-binding assay with [poly(dA-dT)]2 (synthetic oligonucleotide); format: nucleic-acid assay
# Method in brief: (§2)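 Quenching of DNA-bound ethidium at pH 5.0 (9.3 mM NaCl, 2 mM NaOAc, 0.1 mM EDTA, ionic strength 0.01 M). Synthetic DNA 20 μM with 2 μM ethidium bromide, 20 °C. Drug added serially from about 5 mM DMSO stock. Excitation 546 nm, emission 595 nm. Q is the drug concentration giving 50% fluorescence loss, mean of three.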
# Nucleic Acid [4] = test: Inhibitory concentration against ethidium in DNA-binding assay with [poly(dG-dC)]2 (synthetic oligonucleotide); format: nucleic-acid assay; method in brief: as §2
# Nucleic Acid [5] = test: Induced change in DNA-melting (deltaTm) with [poly(dA-dT)]2 at […]; format: functional; method in brief: as §1
# A2780 = test: Concentration required to inhibit the cell growth by 50 % after 96 hr […].; format: functional, cell-based; conditions: Homo sapiens, A2780, 96 h
# Method in brief: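 A2780 cells in DMEM with 10% FCS, glutamine, insulin and hydrocortisone, plated at (0.1–5) × 10³ per well and attached overnight. DMSO stocks (≤0.5% v/v) were diluted in pH 7.0 buffer. Continuous drug exposure for 96 h. TCA fixation, sulforhodamine B staining, Tris solubilization, absorbance at 540 nm. IC50 taken against solvent-treated drug-free controls.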
# Calf thymus DNA [6] = test: Inhibitory concentration against ethidium in DNA-binding assay; format: nucleic-acid assay; conditions: Bos taurus
# Method in brief: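 Ethidium displacement from CT-DNA at pH 5.0 (9.3 mM NaCl, 2 mM NaOAc, 0.1 mM EDTA), with 1.26 μM ethidium bromide and 1 μM CT-DNA, 20 °C. Drug added serially from about 5 mM DMSO stock. Excitation 546 nm, emission 595 nm. CC50 is the concentration halving bound-ethidium fluorescence, mean of three.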
# L1210 [7] = test: Concentration required to inhibit the cell growth by 50 % after 48 hr in L1210 leukemic cells.; format: functional, cell-based; conditions: Mus musculus, L1210, 48 h
# Method in brief: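 Mouse L1210 leukemia cells at 5 × 10³ cells/mL. Exposed to drug for 48 h at 37 °C; stocks held ≤0.5% v/v DMSO. Surviving cells were counted with a Coulter counter against drug-free controls to give IC50. Run in duplicate.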
# Nucleic Acid [8] = test: Induced change in DNA-melting (deltaTm) with [poly(dG-dC)]2 at […]; format: functional; method in brief: as §1
# Nucleic Acid [9] = test: Induced change in DNA-melting (deltaTm) with [poly(dA-dT)]2 at pH 65.0; format: functional; method in brief: as §1
# Nucleic Acid [10] = test: Inhibitory concentration against DNA-bound ethidium for cytotoxicity; format: functional
# Calf thymus DNA [11] = test: Change in DNA-melting (deltaTm) with calf thymus DNA at […]; format: functional; conditions: Bos taurus; method in brief: as §1
# Calf thymus DNA [12] = test: Induced change in DNA-biphasic melting (deltaTm) with calf thymus DNA at […]; format: functional; conditions: Bos taurus; method in brief: as §1
# L1210 [13] = test: Inhibitory concentration against L1210 leukemic cell proliferation over 24 hr; conditions: Mus musculus, L1210, 24 h
# Calf thymus DNA [14] = test: (§3) Induced change in DNA-melting (deltaTm) with calf thymus DNA at pH 7.0; format: functional; conditions: Bos taurus; method in brief: as §1
# Calf thymus DNA [15] = test: as §3; format: nucleic-acid assay; conditions: Bos taurus; method in brief: as §1
# Calf thymus DNA [16] = test: Induced change in DNA-biphasic melting (deltaTm) with calf thymus DNA at pH 7.0; format: functional; conditions: Bos taurus; method in brief: as §1
Structure (SMILES),Tm shift (Calf thymus DNA [1]),Tm shift (Calf thymus DNA [2]),Q (Nucleic Acid [3]),Q (Nucleic Acid [4]),Tm shift (Nucleic Acid [5]),IC50 (A2780),Q (Calf thymus DNA [6]),IC50 (L1210 [7]),Tm shift (Nucleic Acid [8]),Tm shift degreeC (Nucleic Acid [9]),CC50 (Nucleic Acid [10]),Tm shift (Calf thymus DNA [11]),Tm shift (Calf thymus DNA [12]),IC50 (L1210 [13]),Tm shift (Calf thymus DNA [14]),Tm shift (Calf thymus DNA [15]),Tm shift (Calf thymus DNA [16])
Nc1ccc2cc3ccc(N)cc3nc2c1 [PROFLAVINE],11.5 °C,16.4 °C,24 µM,14 µM,24.4 °C,0.47 µM,20 µM,2.7 µM,7 °C,,,,,,,,
c1ccc(-c2c3ccccc3nc3ccccc23)cc1,0.4 °C,,23 µM,18 µM,,> 100 µM,22 µM,80 µM,0.4 °C,0.6 °C,175 µM,1.3 °C,,,,,
Cc1nc(-c2c3ccccc3nc3ccccc23)sc1CCOC(=O)c1ccc(N/N=N/c2ccc(C(=N)N)cc2)cc1,,,12 µM,31 µM,2.4 °C,16 µM,18 µM,66 µM,,,2.9 µM,,,,,,
Cc1nc(-c2c3ccccc3nc3ccccc23)sc1CCOC(=O)c1ccc(/N=N/Nc2cccc(C(=O)OCCN(C)C)c2)cc1,,,14 µM,34 µM,1.6 °C,3.8 µM,17 µM,3 µM,< 0.2 °C,,1.2 µM,,2.1 °C,,,,
COc1cc(NS(C)(=O)=O)ccc1Nc1c2ccccc2nc2ccccc12 [AMSACRINE],1 °C,,25 µM,4.5 µM,4 °C,0.1 µM,3.8 µM,,,,8.9 µM,,,0.05 µM,,,
Cc1nc(-c2c3ccccc3nc3ccccc23)sc1CCOC(=O)c1ccc(N/N=N/c2ccc(C(=O)OCCN3CCCC3)cc2)cc1,1.4 °C,,15 µM,45 µM,1.5 °C,3.5 µM,26 µM,3.4 µM,0.3 °C,,2.8 µM,2.9 °C,,,,,
Nc1ccc2c(=O)c3ccc(N)cc3[nH]c2c1,,,,,,> 100 µM,,67 µM,,,,,,,,,
N=C(N)c1ccc(/N=N/Nc2ccc(C(=N)N)cc2)cc1 [DIMINAZENE],7.9 °C,,5 µM,19 µM,,,9 µM,32 µM,,,4.4 µM,9.3 °C,,,,,
O=C(OCCN1CCOCC1)c1ccc(/N=N/Nc2ccc(C(=O)OCCN3CCOCC3)cc2)cc1,,,14 µM,17 µM,,,15 µM,> 100 µM,,,6.8 µM,3.6 °C,,,1.4 °C,,
Cc1nc(-c2c3ccccc3nc3ccccc23)sc1CCOC(=O)c1ccc(N/N=N/c2ccc(C(N)=O)cc2)cc1,,,21 µM,36 µM,,5.3 µM,26 µM,28 µM,,,96 µM,,,,,,
CC(=O)c1ccc(N/N=N/c2ccc(C(=O)OCCc3sc(-c4c5ccccc5nc5ccccc45)nc3C)cc2)cc1,,,19 µM,33 µM,,> 100 µM,25 µM,100 µM,,,123 µM,,,,,,
Cc1nc(-c2c3ccccc3nc3ccccc23)sc1CCOC(=O)c1ccc(N/N=N/c2ccc(C(=O)OCCN3CCOCC3)cc2)cc1,,,17 µM,39 µM,0.9 °C,2.6 µM,28 µM,32 µM,,,6.1 µM,,2.4 °C,,,,
Nc1ccc2c(-c3ccccc3)c3ccc(N)cc3nc2c1,6.9 °C,,22 µM,16 µM,20.3 °C,1.2 µM,19 µM,2 µM,3.3 °C,,,11.7 °C,,,,,
c1ccc2nc3ccccc3cc2c1 [ACRIDINE],0.7 °C,,26 µM,22 µM,0.7 °C,> 100 µM,24 µM,45 µM,0.8 °C,,142 µM,1.7 °C,,,,,
Cc1nc(-c2c3ccccc3nc3ccccc23)sc1CCOC(=O)c1ccc(N/N=N/c2ccc(C(=O)OCCN3CCCCC3)cc2)cc1,,,14 µM,52 µM,1.9 °C,3.9 µM,27 µM,6.2 µM,0.2 °C,,3.2 µM,2.4 °C,,,,1.5 °C,
Cc1nc(-c2c3ccccc3nc3ccccc23)sc1CCOC(=O)c1ccc(N)cc1,0.4 °C,,24 µM,17 µM,0.8 °C,> 100 µM,20 µM,,,,230 µM,1.1 °C,,,,,
Cc1nc(-c2c3ccccc3nc3ccccc23)sc1CCO,< 0.2 °C,,22 µM,19 µM,0.7 °C,> 100 µM,21 µM,,< 0.2 °C,,190 µM,1 °C,,,,,
O=C(OCCN1CCCCC1)c1ccc(/N=N/Nc2ccc(C(=O)OCCN3CCCCC3)cc2)cc1,,,11 µM,14 µM,,,13 µM,> 100 µM,,,5.7 µM,14.5 °C,,,,7.7 °C,
Cc1nc(-c2c3ccccc3nc3ccccc23)sc1CCOC(=O)c1ccc(/N=N/Nc2ccc(C(=O)OCCN(C)C)cc2)cc1,,,16 µM,66 µM,1.7 °C,3.1 µM,35 µM,3.2 µM,< 0.2 °C,,3.6 µM,,3 °C,,,,1.8 °C
